Experimental data as given in ChEMBL document CHEMBL2034874, “5-acetyl-2-arylbenzimidazoles as antiviral agents. Part 4” (Eur J Med Chem, 2012).

Legend:
[1] = Antiviral activity against BVDV1 NADL ATCC VR-534 infected in MDBK cells assessed as inhibition of virus-induced cytopathogenicity after 3 to 4 days by MTT assay; format: functional, cell-based, Bovine viral diarrhea virus 1-NADL; settings: Bovine viral diarrhea virus isolates and strains, ATCC VR-534, MDBK
In short: (§1)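 BHK (5×10^4/well) or MDBK (3×10^4/well) cells grown to confluent monolayers overnight, infected at m.o.i. 0.01 in maintenance MEM-Earl with 0.5% inactivated FBS. Serially diluted compounds added after 1 h. Viability read by MTT after 3–4 days at 37 °C. Values are expressed as % of untreated controls, and EC50 is derived by linear regression. Duplicate samples.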

[2] = Cytotoxicity against BHK21 cells by MTT assay; format: cell-based, Mesocricetus auratus; settings: hamster, BHK-21 cells
In short: (§2)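 Mock-infected MDBK (6×10^5 cells/mL, MEM-E with 10% horse serum) or BHK (1×10^6 cells/mL, MEM-E with 10% FBS) cells incubated with serial compound dilutions at 37 °C and 5% CO2. Viability measured by MTT after 48–96 h. CC50 by linear regression against untreated controls.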

[3] = Cytotoxicity against MDBK cells after 48 to 96 hrs by MTT assay; format: cell-based, Bos taurus; settings: cattle; in short: as §2
[4] = Cytotoxicity against human MT4 cells after 96 hrs by MTT assay; format: cell-based
In short: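 Exponentially growing MT-4 cells seeded at 1×10^5 cells/mL in RPMI-1640 with 10% FBS and incubated with serial compound dilutions at 37 °C and 5% CO2. Viability measured by MTT after 96 h. CC50 by linear regression against untreated controls.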

[5] = test system: Human immunodeficiency virus 1; assay: Antiviral activity against HIV1 3B infected in human MT4 cells assessed as inhibition of virus-induced cytopathogenicity after 4 days by MTT assay; format: functional, organism-based; settings: Human immunodeficiency virus 1, 3B, MT4, 96 h
In short: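 MT-4 cells (1×10^4/well) in RPMI with serial compound dilutions, infected with HIV-1 IIIB at 100 CCID50 (m.o.i. 0.01). Viability measured by MTT after 4 days at 37 °C. EC50 for 50% protection from cytopathogenicity obtained by linear regression against untreated controls.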

[6] = test system: Yellow fever virus; assay: Antiviral activity against Yellow fever virus 17D infected in BHK21 cells assessed as inhibition of virus-induced cytopathogenicity after 3 to 4 days by MTT assay; format: functional, cell-based; settings: BHK-21
[7] = test system: Vesicular stomatitis Indiana virus; assay: Antiviral activity against Vesicular stomatitis virus indiana ATCC VR-1540 infected in african green monkey Vero-76 cells assessed as reduction in viral plaque after 2 days by crystal violet staining; format: functional, organism-based; settings: ATCC VR-1540, Vero 76, 48 h
[8] = test system: Coxsackievirus B5; assay: Antiviral activity against Coxsackie virus type B5 Ohio-1 ATCC VR-29 infected in african green monkey Vero-76 cells assessed as reduction in viral plaque after 3 days by crystal violet staining; format: functional, organism-based; settings: Enterovirus B, Ohio-1 ATCC VR-29, Vero 76, 72 h
In short: (§3)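 Vero-76 monolayers (2×10^5 cells/well) infected for 2 h at 50–100 PFU/well. Unadsorbed virus removed. D-MEM with 1% inactivated FBS, 0.75% methylcellulose and serial compound dilutions added. Incubation at 37 °C for 3 days (CVB-5, HSV-1) or 5 days (RSV). Fixed and stained with 50% ethanol/0.8% crystal violet, then plaques counted. EC50 by linear regression versus untreated controls.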

[9] = test system: Vaccinia virus; assay: Antiviral activity against Vaccinia virus Elstree-Lister ATCC VR-1549 infected in african green monkey Vero-76 cells assessed as reduction in viral plaque after 3 days by crystal violet staining; format: functional, organism-based; settings: Orthopoxvirus vaccinia, Elstree-Lister ATCC VR-1549, Vero 76, 72 h
[10] = test system: Human alphaherpesvirus 1; assay: Antiviral activity against Herpes simplex virus type 1 KOS ATCC VR-1493 infected in african green monkey Vero-76 cells assessed as reduction in viral plaque after 3 days by crystal violet staining; format: functional, organism-based; settings: Human alphaherpesvirus 1, KOS ATCC VR1493, Vero 76, 72 h; in short: as §3
[11] = Antiviral activity against Human respiratory syncytial virus A2 ATCC VR-1540 infected in african green monkey Vero-76 cells assessed as reduction in viral plaque after 5 days by crystal violet staining; format: functional, cell-based; settings: ATCC VR-1540, Vero 76, 120 h; in short: as §3
[12] = test system: Poliovirus 1; assay: Antiviral activity against Polio virus type 1 strain sabin ATCC VR-1562 infected in african green monkey Vero-76 cells assessed as reduction in viral plaque after 2 days by crystal violet staining; format: functional, cell-based, Human poliovirus 1 strain Sabin; settings: Enterovirus C, ATCC VR-1562, Vero 76, 48 h
[13] = Cytotoxicity against african green monkey Vero 76 cells after 48 to 96 hrs by MTT assay; format: cell-based; settings: chlorocebus sabaeus
[14] = test system: Mammalian orthoreovirus 1; assay: Antiviral activity against Reovirus 1 3651 ATCC VR-214 infected in BHK21 cells assessed as inhibition of virus-induced cytopathogenicity after 3 to 4 days by MTT assay; format: functional, organism-based; settings: Mammalian orthoreovirus 1, 3651 ATCC VR-214, BHK-21; in short: as §1

`CC(=O)c1ccc2[nH]c(/C=C/c3ccc([N+](=O)[O-])cc3)nc2c1` showed an EC50 [1] of 1.7 µM.
In the case of `C[C@@]1(O)[C@H](O)[C@@H](CO)O[C@H]1n1cnc2c(=O)[nH]c(N)nc21` [2'-B-METHYL-GUANOSINE], the CC50 [2] is reported as over 10 µM, the CC50 [3] is reported as over 10 µM and the EC50 [1] is reported as 1.1 µM.
`C/C(=N\O)c1ccc2[nH]c(-c3ccc(Cl)cc3)nc2c1` showed a CC50 at 96 h [4] of 20 µM, an EC50 [5] of over 20 µM and a CC50 [2] of 33 µM. It also gave an EC50 [6] of over 33 µM, a CC50 [3] of 37 µM and an EC50 [1] of 18 µM.
For `Nc1ccc(-c2nc3cc(Cl)ccc3[nH]2)c2ccccc12`, the EC50 [6] was 27 µM.
For `C/C(=N\NC(N)=O)c1ccc2[nH]c(C3CCCCC3)nc2c1`, the EC50 [7] was over 100 µM, the EC50 [8] was over 100 µM and the EC50 [9] was over 100 µM. For the same compound, the EC50 [10] was over 100 µM, the CC50 [2] was over 100 µM and the EC50 [11] was over 100 µM. The EC50 [6] was over 100 µM, the CC50 [3] was over 100 µM and the EC50 [12] was over 100 µM. For the same compound, the EC50 [1] was 44 µM, the CC50 [13] was over 100 µM and the EC50 [14] was over 100 µM.
`COc1ccc(-c2nc3cc(/C(C)=N/NC(N)=O)ccc3[nH]2)cc1` gave a CC50 [3] of 25 µM and an EC50 [1] of 11 µM.
With `C/C(=N\NC(N)=O)c1ccc2c(c1)nc(-c1ccccn1)n2C1CCCCC1` the EC50 [7] was over 100 µM, the EC50 [8] was over 100 µM and the EC50 [9] was over 100 µM. It also gave an EC50 [10] of over 100 µM, a CC50 [2] of over 100 µM and an EC50 [11] of over 100 µM. It also gave an EC50 [6] of over 100 µM, a CC50 [3] of over 100 µM and an EC50 [12] of over 100 µM. For the same compound, the EC50 [1] was over 100 µM, the CC50 [13] was over 100 µM and the EC50 [14] was over 100 µM.
With `O=c1cnn([C@@H]2O[C@H](CO)[C@@H](O)[C@H]2O)c(=O)[nH]1` [6-AZAURIDINE] the EC50 [11] was 1.2 µM and the CC50 [13] was at least 12.5 µM.
With `CC(=O)c1ccc2[nH]c(-c3ccc(Cl)cc3)nc2c1` the EC50 [7] was over 100 µM, the EC50 [8] was over 100 µM and the EC50 [9] was over 100 µM. For the same compound, the EC50 [10] was over 100 µM, the CC50 [2] was over 100 µM and the EC50 [11] was over 100 µM. The EC50 [6] was over 100 µM, the CC50 [3] was over 100 µM and the EC50 [12] was over 100 µM. For the same compound, the EC50 [1] was over 100 µM, the CC50 [13] was over 100 µM and the EC50 [14] was over 100 µM.
Compound `CC(=O)c1ccc2[nH]c(-c3ccc(C(F)(F)F)cc3)nc2c1` has an EC50 [7] of over 100 µM, an EC50 [8] of over 100 µM and an EC50 [9] of over 100 µM. It also gave an EC50 [10] of over 100 µM, a CC50 [2] of over 100 µM and an EC50 [11] of over 100 µM. For the same compound, the EC50 [6] was over 100 µM, the CC50 [3] was over 100 µM and the EC50 [12] was over 100 µM. It also gave an EC50 [1] of 15 µM, a CC50 [13] of over 100 µM and an EC50 [14] of over 100 µM.
Work on `Cc1cc2nc(-c3cccc4ccccc34)[nH]c2cc1C` yielded an EC50 [6] of 6 µM.
For `C/C(=N\NC(N)=O)c1ccc2c(c1)nc(-c1ccccc1)n2C1CCCCC1`, the EC50 [7] was over 100 µM, the EC50 [8] was over 100 µM and the EC50 [9] was over 100 µM. The EC50 [10] was over 100 µM, the CC50 [2] was over 100 µM and the EC50 [11] was over 100 µM. For the same compound, the EC50 [6] was over 100 µM, the CC50 [3] was over 100 µM and the EC50 [12] was over 100 µM. It also gave an EC50 [1] of over 100 µM, a CC50 [13] of over 100 µM and an EC50 [14] of over 100 µM.
`Clc1ccc2c(c1)nc(Cn1nc3ccccc3n1)n2C[C@H]1CCCN2CCCCC12` (some centres undefined) gave an EC50 [11] of 0.03 µM.
Compound `O=[N+]([O-])c1ccc(-c2nc3cc(Cl)c(Cl)cc3[nH]2)cc1` has an EC50 [9] of 0.1 µM.
Compound `C/C(=N\O)c1ccc2[nH]c(-c3ccc(C(F)(F)F)cc3)nc2c1` has a CC50 [3] of 55 µM and an EC50 [1] of over 55 µM.
Compound `C#C[C@@]1(O)[C@H](O)[C@@H](CO)O[C@H]1n1ccc(N)nc1=O` [2'-ETHYNYL-D-CYTIDINE] has an EC50 [8] of 27 µM, an EC50 [12] of 23 µM and a CC50 [13] of over 100 µM.
In the case of `Nc1ccc(-c2nc3cc(Cl)c(Cl)cc3[nH]2)c2ccccc12`, the EC50 [6] is reported as 16 µM.
